# Reference: ChEMBL document CHEMBL4130369, “Structure-activity relations of rosmarinic acid derivatives for the amyloid β aggregation inhibition and antioxidant properties” (Eur J Med Chem, 2017)
# Columns and labels:
# [1] = Antioxidant activity assessed as inhibition of DPPH radical at 100 uM incubated for 20 mins measured for 60 mins relative to control; format: functional
# Method in brief: (§1)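 DPPH (40 μL of 1 mM stock) in EtOH; test compound added from 2 mM or 10 mM DMSO stocks at rt. Absorbance at 517 nm read continuously for 60 min. Radical trapping capacity was calculated from the 20 min reading.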
# [2] = Antioxidant activity assessed as inhibition of DPPH radical at 500 uM incubated for 20 mins measured for 60 mins relative to control; format: functional; method in brief: as §1
# [3] = Inhibition of butter milk XOD (unknown origin) at 100 uM using xanthine as substrate after 8 mins relative to control
# Method in brief: (§2)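 Butter-milk xanthine oxidase in 100 mM phosphate buffer, pH 7.6, with compound added in DMSO. Reaction started with 500 μM xanthine (solution concentration) at rt and stopped after 8 min with 1N HCl. Absorbance at 290 nm was compared with enzyme-activity and blank wells to calculate % inhibition.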
# [4] = target: T1, Amyloid-beta precursor protein (Homo sapiens, UniProt P05067); experiment: Inhibition of QD-labeled amyloid beta (1 to 42) (unknown origin) aggregation after 24 hrs by inverted fluorescence microscopic method
# Method in brief: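 Modified MSHTS: 30 μM Aβ(1-42) plus 30 nM QD-labeled Aβ(1-42) with serial compound concentrations in PBS containing 5% EtOH and 3% DMSO, 37°C, 24 h. Coaggregates were imaged by inverted fluorescence microscopy with a color CCD. SD of pixel fluorescence in the well centre (100×100 pixels) was plotted against concentration, and EC50 was fitted by global EC50-shift fitting.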
# [5] = Inhibition of butter milk XOD (unknown origin) at 10 uM using xanthine as substrate after 8 mins relative to control; method in brief: as §2
# [6] = Inhibition of butter milk XOD (unknown origin) at 1 uM using xanthine as substrate after 8 mins relative to control
# Method in brief: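 Buttermilk xanthine oxidase in 100 mM phosphate buffer pH 7.6 was mixed with compound in DMSO. The reaction was started with xanthine solution (500 μM as added) and run at rt for 8 min, then stopped with 1N HCl. Absorbance was read at 290 nm, and % inhibition was calculated against enzyme-activity and blank wells.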
# [7] = target: T1, Amyloid-beta precursor protein; experiment: Inhibition of QD-labeled amyloid beta (1 to 42) (unknown origin) aggregation assessed as change in fluorescence at 20.3 uM after 24 hrs by inverted fluorescence microscopic method (reference value: 6.77)
# Method in brief: (§3)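 Aβ(1-42) (30 μM) was co-incubated with 30 nM QD-labeled Aβ(1-42) and compound in PBS containing 5% EtOH and 3% DMSO at 37°C for 24 h. Coaggregates were imaged by inverted fluorescence microscope with a colour CCD camera. The read-out was the SD of fluorescence intensity over the central 100 × 100 pixels. Aggregation parameters came from Boltzmann fitting of SD versus time, compared with the no-inhibitor control.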
# [8] = target: T1, Amyloid-beta precursor protein; experiment: Inhibition of QD-labeled amyloid beta (1 to 42) (unknown origin) aggregation assessed as aggregation growth rate at 20.3 uM after 24 hrs by inverted fluorescence microscopic method (reference value: 0.533 /min)
# [9] = target: T1, Amyloid-beta precursor protein; experiment: Inhibition of QD-labeled amyloid beta (1 to 42) (unknown origin) aggregation assessed as lag time of aggregation at 20.3 uM after 24 hrs by inverted fluorescence microscopic method (reference value: 4.44 mins)
# [10] = target: T1, Amyloid-beta precursor protein; experiment: Inhibition of QD-labeled amyloid beta (1 to 42) (unknown origin) aggregation assessed as lag time of aggregation at 5.13 uM after 24 hrs by inverted fluorescence microscopic method (reference value: 4.44 mins)
# [11] = target: T1, Amyloid-beta precursor protein; experiment: Inhibition of QD-labeled amyloid beta (1 to 42) (unknown origin) aggregation assessed as change in fluorescence at 5.13 uM after 24 hrs by inverted fluorescence microscopic method (reference value: 6.77); method in brief: as §3
# [12] = target: T1, Amyloid-beta precursor protein; experiment: Inhibition of QD-labeled amyloid beta (1 to 42) (unknown origin) aggregation assessed as aggregation growth rate at 5.13 uM after 24 hrs by inverted fluorescence microscopic method (reference value: 0.533 /min)
# T1 sequence (P05067 whole entry): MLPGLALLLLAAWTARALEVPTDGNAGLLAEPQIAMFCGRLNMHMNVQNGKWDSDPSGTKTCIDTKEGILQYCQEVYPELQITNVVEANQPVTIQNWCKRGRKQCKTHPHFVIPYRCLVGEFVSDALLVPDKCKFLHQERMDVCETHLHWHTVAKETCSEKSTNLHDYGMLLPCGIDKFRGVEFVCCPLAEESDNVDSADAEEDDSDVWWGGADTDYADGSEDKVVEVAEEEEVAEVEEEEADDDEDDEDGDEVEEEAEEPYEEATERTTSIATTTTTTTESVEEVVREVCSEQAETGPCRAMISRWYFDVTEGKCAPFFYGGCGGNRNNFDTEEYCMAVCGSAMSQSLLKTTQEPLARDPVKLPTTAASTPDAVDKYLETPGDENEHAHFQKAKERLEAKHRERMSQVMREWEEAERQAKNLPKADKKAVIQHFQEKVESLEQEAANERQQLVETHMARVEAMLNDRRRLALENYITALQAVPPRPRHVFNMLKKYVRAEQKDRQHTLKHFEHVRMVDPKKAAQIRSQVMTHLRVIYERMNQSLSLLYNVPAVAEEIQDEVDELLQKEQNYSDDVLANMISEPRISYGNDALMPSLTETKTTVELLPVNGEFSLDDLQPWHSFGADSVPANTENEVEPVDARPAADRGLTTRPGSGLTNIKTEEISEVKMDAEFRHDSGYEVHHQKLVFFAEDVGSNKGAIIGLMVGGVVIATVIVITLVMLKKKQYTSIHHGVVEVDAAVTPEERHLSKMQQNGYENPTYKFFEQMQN
structure (smiles),measurement,setting,value
O=C(CCc1ccccc1)OCCc1ccccc1,inhibition,[1],< 10%
same,inhibition,[2],< 10%
same,inhibition,[3],< 10%
same,EC50,[4],4540 µM
same,inhibition,[5],< 10%
CCCCCCC(=O)/C=C/c1ccc(O)c(O)c1,inhibition,[1],48%
same,inhibition,[2],62%
same,inhibition,[3],76%
same,EC50,[4],2.82 µM
same,inhibition,[5],12%
CCCCCCCOC(=O)/C=C/c1ccc(O)c(O)c1,inhibition,[1],46%
same,inhibition,[2],63%
same,inhibition,[3],25%
same,EC50,[4],10.4 µM
same,inhibition,[5],11%
COc1ccc(CCOC(=O)CCc2ccccc2)cc1OC,inhibition,[1],< 10%
same,inhibition,[2],< 10%
same,inhibition,[3],< 10%
same,EC50,[4],274 µM
same,inhibition,[5],< 10%
C=CCOC(=O)/C=C/c1ccc(O)c(O)c1,inhibition,[1],46%
same,inhibition,[2],62%
same,inhibition,[3],22%
same,EC50,[4],23.2 µM
same,inhibition,[5],< 10%
Oc1ncnc2[nH]ncc12,inhibition,[6],< 10%
same,inhibition,[5],> 90%
O=C(/C=C/c1ccc(O)c(O)c1)OCCCCCO,inhibition,[1],41%
same,inhibition,[2],54%
same,inhibition,[3],84%
same,EC50,[4],80.1 µM
same,inhibition,[5],< 10%
O=C(CCc1ccc(O)c(O)c1)OCCc1ccc(O)c(O)c1,inhibition,[1],37%
same,inhibition,[2],49%
same,inhibition,[3],21%
same,EC50,[4],14.9 µM
same,inhibition,[5],< 10%
O=C(/C=C/c1ccc(O)c(O)c1)NCCc1ccc(O)c(O)c1,inhibition,[1],47%
same,inhibition,[2],64%
same,inhibition,[3],30%
same,EC50,[4],69 µM
same,inhibition,[5],< 10%
O=C(/C=C/c1ccc(O)c(O)c1)OCCc1ccc(O)c(O)c1,inhibition,[1],37%
same,inhibition,[2],46%
same,inhibition,[3],80%
same,EC50,[4],20.6 µM
same,inhibition,[5],26%
COc1ccc(CCOC(=O)/C=C/c2ccc(O)c(O)c2)cc1OC,inhibition,[1],43%
same,inhibition,[2],59%
same,inhibition,[3],43%
same,EC50,[4],39.5 µM
same,inhibition,[5],50%
O=C(O)/C=C/c1ccc(O)c(O)c1 [CAFFEIC ACID],inhibition,[1],49%
same,inhibition,[2],63%
same,inhibition,[3],< 10%
same,EC50,[4],216 µM
same,inhibition,[5],< 10%
O=C(/C=C/c1ccc(O)c(O)c1)OCCc1ccccc1 [CAFFEIC ACID PHENETHYL ESTER],inhibition,[1],35%
same,inhibition,[2],51%
same,inhibition,[3],62%
same,EC50,[4],8.41 µM
same,inhibition,[5],< 10%
O=C(/C=C/c1ccccc1)OCCc1ccc(O)c(O)c1,inhibition,[1],40%
same,inhibition,[2],56%
same,inhibition,[3],22%
same,EC50,[4],7.95 µM
same,inhibition,[5],< 10%
CCCCCOC(=O)/C=C/c1ccc(O)c(O)c1,inhibition,[1],46%
same,inhibition,[2],62%
same,inhibition,[3],> 90%
same,EC50,[4],2.58 µM
same,inhibition,[5],11%
CCCCOC(=O)/C=C/c1ccc(O)c(O)c1 [BUTYL CAFFEATE],inhibition,[1],46%
same,inhibition,[2],62%
same,inhibition,[3],> 90%
same,EC50,[4],12 µM
same,inhibition,[5],< 10%
NC(=O)C(Cc1ccc(O)c(O)c1)OC(=O)/C=C/c1ccc(O)c(O)c1 (stereo not given),inhibition,[1],39%
same,inhibition,[2],48%
same,inhibition,[3],82%
same,EC50,[4],21.9 µM
same,inhibition,[5],38%
O=C(/C=C/c1ccccc1)OCCc1ccccc1 [PHENETHYL CINNAMATE],inhibition,[1],< 10%
same,inhibition,[2],< 10%
same,inhibition,[3],< 10%
same,EC50,[4],1040 µM
same,inhibition,[5],< 10%
CCCOC(=O)/C=C/c1ccc(O)c(O)c1,inhibition,[1],46%
same,inhibition,[2],63%
same,inhibition,[3],61%
same,EC50,[4],24.7 µM
same,inhibition,[5],< 10%
CCCCCCCCCOC(=O)/C=C/c1ccc(O)c(O)c1,inhibition,[1],45%
same,inhibition,[2],61%
same,inhibition,[3],40%
same,EC50,[4],9.52 µM
same,inhibition,[5],< 10%
CC1=NN(c2ccccc2)C(=O)C1,inhibition,[1],50 to 53%
same,inhibition,[2],71 to 75%
O=C(/C=C/c1ccc(O)c(O)c1)O[C@H](Cc1ccc(O)c(O)c1)C(=O)O [ROSMARINIC ACID],inhibition,[1],47%
same,inhibition,[2],66%
same,inhibition,[3],27%
same,EC50,[4],20.3 µM
same,inhibition,[5],< 10%
same,Flu intensity,[7],3.4
same,K,[8],0.508 min⁻¹
same,TIME,[9],0.093 h
O=C(/C=C/c1ccc(O)c(O)c1)OCCCCCCO,inhibition,[1],42%
same,inhibition,[2],55%
same,inhibition,[3],51%
same,EC50,[4],54.8 µM
same,inhibition,[5],< 10%
COC(=O)/C=C/c1ccc(O)c(O)c1 [METHYLCAFFEATE],inhibition,[1],48%
same,inhibition,[2],64%
same,inhibition,[3],65%
same,EC50,[4],67.7 µM
same,inhibition,[5],< 10%
CCCCCCOC(=O)/C=C/c1ccc(O)c(O)c1 [HEXYLCAFFEATE],inhibition,[1],45%
same,inhibition,[2],61%
same,TIME,[10],0.0183 h
same,inhibition,[3],< 10%
same,EC50,[4],5.13 µM
same,Flu intensity,[11],3.68
same,inhibition,[5],10%
same,K,[12],0.19 min⁻¹
O=C(CCc1ccccc1)OCCc1ccc(O)c(O)c1,inhibition,[1],38%
same,inhibition,[2],54%
same,inhibition,[3],< 10%
same,EC50,[4],5.93 µM
same,inhibition,[5],< 10%
CCCCCNC(=O)/C=C/c1ccc(O)c(O)c1,inhibition,[1],40%
same,inhibition,[2],53%
same,inhibition,[3],33%
same,EC50,[4],11.4 µM
same,inhibition,[5],< 10%
